# Screens deposited in PubChem by Broad Institute.
# The list is not random: actives were taken first. Their share in the collection is about 2%.
# S100A4 inh HTS = inhibitors of S100A4-myosin IIA peptide binding, primary screen, biochemical, fluorescence polarization, TAMRA-MyoIIA peptide; 360,000 compounds, 0.14% hits; Protein S100-A4 (Homo sapiens), P26447; inhibition, % at 10.7 µM; AID 652163, 2013;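 active = mean inhibition of at least 70% across replicates, with every replicate also reaching that level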
# Target sequence (P26447 whole entry, looked up): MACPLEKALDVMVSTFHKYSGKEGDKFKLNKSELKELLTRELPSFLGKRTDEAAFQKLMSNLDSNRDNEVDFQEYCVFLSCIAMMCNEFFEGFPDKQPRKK
#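 Assay system: human S100A4 monomer with TAMRA-labelled myosin IIA peptide / Buffer or medium: Calcium-containing HEPES buffer, pH 7.2 / Reagent: TAMRA-labelled myosin IIA heavy-chain peptide probe, 5 nM / Compound: one dose per compound / Timing: polarization read 5 min after assay mix addition, stable 5–60 min / Benchmarks: neutral control DMSO, positive control TFP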
# Xi reactivation = activators of inactive X chromosome reactivation, primary screen, imaging, XiGFP fibroblasts, GFP high-content imaging, set 2; XiGFP mouse fibroblasts, % GFP-positive cells imaging, 3 d; cells co-treated with 5-aza-dC sensitizer; scaled so ellipticine positive control = 100%; activation, % at 7.58 µM; AID 743238, 2013; 360,000 compounds, 0.055% hits;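 active = mean normalized replicate activation at least 10% and every replicate at or above 10%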;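 also: 0% = median of on-plate neutral control wells and 100% = ellipticine 6 µM median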
#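 material = 68-5-11 XiGFP fibroblast line | medium = DMEM plus 5-aza-dC sensitizer | schedule = 3 days compound exposure | benchmarks = positive control ellipticine, 6 µM final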
# DENV2 CPE rescue = inhibitors of DENV2 cytopathic effect, primary screen, cell-based, plate reader, single concentration; 350,000 compounds, 1.7% hits; CPE inhibition, % at 9.99 µM; DENV2-infected cells, cytopathic effect rescue; AID 651640, 2012; in the data active = CPE inhibition above about 20%, passing the limit was not always enough; tested in BHK-21 cells;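 also: 0% = median of neutral control wells and 100% = median of positive control wells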
# E-selectin induc = E-selectin induction in HUVECs, primary screen, imaging, HUVEC, immunofluorescence imaging, single point; P16581; normalized: neutral wells 0, TNF-alpha wells 100; activation, % at 7.58 µM; 260,000 compounds, 0.37% hits;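 active = mean E-selectin-positive cell signal at least 10% of the positive control, reached in at least 60% of replicates, without over 20% cell loss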
#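 System: HUVEC / Compound: single concentration / Signal: immunofluorescence imaging / Read-out: percent E-selectin-positive cells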
# * hit, by the source's call; u = inconclusive; x = not tested or not shown; + = active, no number.
SMILES,S100A4 inh HTS,Xi reactivation,DENV2 CPE rescue,E-selectin induc
C[C@H]1CN([C@@H](C)CO)C(=O)c2cc(C3=CCCC3)cnc2O[C@H]1CN(C)C(=O)C1CCOCC1,13,1,12,0
Cc1ccc(S(=O)(=O)Nc2ccc3c(c2)C(=O)N([C@H](C)CO)C[C@H](C)[C@@H](CN(C)Cc2ccc(C(=O)Nc4ccccc4N)cc2)O3)cc1,-2,-1,20*,0
O=S(=O)(N[C@H]1CC[C@H](CCn2cc(-c3cccnc3)nn2)O[C@@H]1CO)c1ccccc1,-7,0,29*,3
COc1ccc(CN(C)C[C@@H]2OCCCC[C@@H](C)Oc3ccc(NS(=O)(=O)c4cn(C)cn4)cc3C(=O)N([C@@H](C)CO)C[C@H]2C)cc1,8,0,-11,0
CC(C)C#Cc1ccc2c(c1)O[C@@H](CN(C)Cc1cccnc1)[C@H](C)CN([C@H](C)CO)S2(=O)=O,-11,0,-3,1
CCOc1cccc(-c2cc(N3CCN(CCO)CC3)n3nccc3n2)c1,11,0,-4,2
Cc1noc(C)c1S(=O)(=O)N(C)C[C@@H]1OCc2cn(nn2)CCCC(=O)N([C@@H](C)CO)C[C@@H]1C,-7,0,5,0
Cc1ccccc1-n1cnc2c(sc3nc(N4CCOCC4)c4c(c32)CCCC4)c1=O,-3,0,42*,x
COc1cc(/C=C(\C#N)c2nc3ccccc3o2)ccc1O,-9,18*,-4,x
O=C(C[C@@H]1CC[C@H]2[C@@H](COC[C@@H](O)CN2C(=O)c2ccccn2)O1)N1CCN(c2ccccc2)CC1,-20,0,5,0
O=C(CN1C(=O)NC2(CCCCCCC2)C1=O)Nc1ccc(Br)cc1,-2,0,-23,2
COc1ccc(CCNC2CCC(c3ccccc3)CC2)cc1 (stereo not drawn),3,0,u,0
O=C(c1ccc2nccnc2c1)N1CCN(c2ccccc2)CC1,-1,0,35*,-1
C/C(=N\NC(N)=O)c1cccc(Cl)c1,-1,0,38*,x
O=[N+]([O-])c1ccc(N/N=C/c2sc(N3CCOCC3)nc2-c2ccccc2)c(S(=O)(=O)Nc2ccc(Cl)cc2)c1,-22,87*,8,x
CCNC(=O)C[C@H]1CC[C@H]2[C@@H](COC[C@H](O)CN2Cc2ccc(Cl)c(Cl)c2)O1,4,0,109*,0
Nc1nc(-c2ccc([N+](=O)[O-])cc2)cc(=O)[nH]1,-2,0,133*,x
C[C@H]1CCCCO[C@@H](CN(C)Cc2ccncc2)[C@@H](C)CN([C@@H](C)CO)C(=O)c2cc(NC(=O)Nc3ccccc3)ccc2O1,-5,0,-4,0
C[C@H](CO)N1C[C@H](C)[C@@H](CN(C)Cc2ccc3c(c2)OCO3)Oc2ccc(N(C)C)cc2C1=O,6,0,23*,-5
CC(=O)N1CCN(C(=O)c2ccc3c(c2)S(=O)(=O)c2ccccc2C3=O)CC1,-8,0,0,0
Cc1ccc(CN2CCN(Cc3cnn(-c4ccc(F)cc4)c3)CC2CCO)o1 (stereo not drawn),-6,0,-2,x
COCC(=O)N1[C@@H](C#N)[C@@H](c2ccc(C3=CCCCC3)cc2)[C@@H]1CO,1,0,24*,0
NC(=O)C1(c2ccccc2)OC1c1ccccc1 (stereo not drawn),2,0,41*,0
CN1CCN(C(=O)C[C@H]2CC[C@H]3[C@@H](COC[C@H](O)CN3C(=O)C3CCCC3)O2)CC1,-42,0,17,0
Cc1c(OCC(=O)NCCCN2CCCC2=O)ccc2c3c(c(=O)oc12)CCC3,+,0,4,x
O=C(C1CC1)N1C[C@H]2[C@@H](c3ccccc31)[C@H](CO)N2C(=O)Cc1ccccn1,6,0,63*,0
COc1ccc([C@H]2C[C@H](O)[C@@H](n3cc(COC(=O)c4ccccc4)nn3)CN2CC2CCCCC2)cc1,34,0,20*,0
O=C(OCc1ccccc1Cl)c1cc([N+](=O)[O-])ccc1N1CCOCC1,-5,0,u,0
CCN(CC(=O)NCc1cccs1)C(=O)/C=C/c1ccc(OC)cc1OC,1,0,30*,12
